Active and inactive are the calls of the source. The rule behind the calls is not given here.
What was measured:
[1] = Clearance in rat administered as iv cassette dose; assay type: ADME, organism-based; conditions: in vivo
How it was run: (§1)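 IV cassette in male Sprague-Dawley rats (~300 g, n = 1 per experiment), cannulated in carotid artery and jugular vein and acclimated about one week. Plasma clearance, Vss, t1/2 and MRT were derived.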

[2] = target: Metabotropic glutamate receptor 4 (Rattus norvegicus, UniProt P31423); assay: (§2) Positive allosteric modulation of rat mGlu4 receptor expressed in HEK cells co-expressing GIRK1/2 assessed as increase in glutamate-induced thallium flux preincubated for 140 secs followed by glutamate addition and measured after 2.5 mins by FluoZin-2-AM dye based fluorescence assay; assay type: cell-based
Sequence of Metabotropic glutamate receptor 4 (Rattus norvegicus, UniProt P31423) (P31423 whole entry): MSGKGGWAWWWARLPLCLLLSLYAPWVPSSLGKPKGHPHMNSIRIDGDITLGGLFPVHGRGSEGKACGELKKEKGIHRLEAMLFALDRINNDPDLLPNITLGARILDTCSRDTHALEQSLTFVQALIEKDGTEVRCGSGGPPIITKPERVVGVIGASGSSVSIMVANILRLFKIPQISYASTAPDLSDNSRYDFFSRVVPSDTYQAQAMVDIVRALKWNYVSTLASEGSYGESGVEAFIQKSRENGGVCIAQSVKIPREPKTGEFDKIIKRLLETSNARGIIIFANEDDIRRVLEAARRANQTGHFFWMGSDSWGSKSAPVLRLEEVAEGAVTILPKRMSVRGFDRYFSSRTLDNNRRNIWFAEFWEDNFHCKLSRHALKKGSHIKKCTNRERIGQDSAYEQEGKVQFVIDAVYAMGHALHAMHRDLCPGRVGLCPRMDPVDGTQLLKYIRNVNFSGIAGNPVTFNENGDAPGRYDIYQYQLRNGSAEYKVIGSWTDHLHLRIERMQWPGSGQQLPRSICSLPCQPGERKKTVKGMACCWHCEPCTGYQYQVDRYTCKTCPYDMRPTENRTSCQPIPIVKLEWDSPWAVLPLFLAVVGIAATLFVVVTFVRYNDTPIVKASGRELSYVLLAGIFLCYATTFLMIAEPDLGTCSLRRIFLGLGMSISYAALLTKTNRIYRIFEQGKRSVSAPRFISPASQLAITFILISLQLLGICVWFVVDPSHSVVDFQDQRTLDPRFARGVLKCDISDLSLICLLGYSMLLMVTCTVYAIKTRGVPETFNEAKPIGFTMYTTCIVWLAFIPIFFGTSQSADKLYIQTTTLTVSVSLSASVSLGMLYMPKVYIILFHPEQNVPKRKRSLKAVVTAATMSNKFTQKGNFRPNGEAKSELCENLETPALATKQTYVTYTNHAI
How it was run: (§3)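 HEK cells co-expressing rat mGlu4 and GIRK1/2 were loaded for 1 h at room temperature with FluoZin-2 AM (330 nM final) in HBSS/20 mM HEPES pH 7.4. Compound was incubated 140 s, then thallium buffer with or without agonist was added. Reading continued for 2.5 min at room temperature. Potency was fitted by four-parameter logistic.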

[3] = Intrinsic clearance in rat liver microsomes at 1 uM preincubated for 5 mins followed by NADPH addition measured up to 45 mins by LC-MS/MS analysis; assay type: ADME, Microsome; conditions: read-out: CLH
How it was run: (§4)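 Intrinsic and predicted hepatic clearance derived from liver microsome incubations.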

[4] = target: T1, Metabotropic glutamate receptor 4 (Homo sapiens, UniProt Q14833); assay: (§5) Positive allosteric modulation of human mGlu4 receptor expressed in CHO cells co-expressing Gqi5 assessed as increase in glutamate-induced calcium mobilization preincubated for 142 secs followed by EC20 glutamate addition and subsequent EC80 glutamate addition after 147 secs by Fluo-4-AM dye based fluorescence assay; assay type: functional, cell-based
T1 sequence (Q14833 whole entry): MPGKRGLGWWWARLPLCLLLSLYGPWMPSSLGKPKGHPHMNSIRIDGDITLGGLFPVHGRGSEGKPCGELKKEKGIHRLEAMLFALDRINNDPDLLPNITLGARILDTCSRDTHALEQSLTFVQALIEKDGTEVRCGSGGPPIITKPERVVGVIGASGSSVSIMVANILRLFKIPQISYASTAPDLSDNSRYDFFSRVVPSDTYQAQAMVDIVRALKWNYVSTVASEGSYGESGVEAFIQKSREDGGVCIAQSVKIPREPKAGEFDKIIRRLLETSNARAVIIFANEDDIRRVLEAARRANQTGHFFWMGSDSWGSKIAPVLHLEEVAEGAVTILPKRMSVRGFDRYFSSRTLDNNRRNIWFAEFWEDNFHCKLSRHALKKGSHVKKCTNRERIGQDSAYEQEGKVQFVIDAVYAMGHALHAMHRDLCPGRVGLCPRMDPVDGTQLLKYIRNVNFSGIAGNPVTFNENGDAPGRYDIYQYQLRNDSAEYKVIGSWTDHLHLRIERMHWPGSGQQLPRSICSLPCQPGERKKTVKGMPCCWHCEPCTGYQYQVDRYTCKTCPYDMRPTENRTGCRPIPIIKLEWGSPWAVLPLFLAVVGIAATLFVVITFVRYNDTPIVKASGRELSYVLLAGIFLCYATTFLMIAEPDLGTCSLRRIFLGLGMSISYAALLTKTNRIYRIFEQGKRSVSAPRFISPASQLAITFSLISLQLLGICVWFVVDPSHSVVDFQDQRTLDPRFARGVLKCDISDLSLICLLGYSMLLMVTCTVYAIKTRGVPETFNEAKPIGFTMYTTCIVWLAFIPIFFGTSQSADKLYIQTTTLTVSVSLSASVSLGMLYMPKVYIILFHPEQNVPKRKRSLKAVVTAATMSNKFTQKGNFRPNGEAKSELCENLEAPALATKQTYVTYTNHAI
How it was run: (§6)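 CHO cells expressing human mGlu4 and Gqi5, plated at 30,000 cells/well and grown overnight at 37 °C, 5% CO2. Cells were loaded with 1 μM Fluo-4 AM for 45 min at 37 °C in HBSS/20 mM HEPES/2.5 mM probenecid. Compounds were run as 10-point, 1:3 dilution series. After 142 s, EC20 glutamate was added; 147 s later, EC80 glutamate. Fluorescence was normalized to the maximal glutamate response. EC50 and %Glu Max were fitted by four-parameter logistic, with maximum normalized to PHCCC.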

[5] = Brain to plasma partition coefficient, Kp of the compound in rat administered as iv cassette dose; assay type: ADME, organism-based; conditions: brain and plasma, read-out: Kp
How it was run: (§7)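 Cassette dosing in male Sprague-Dawley rats (~300 g, n = 1 per experiment), with carotid artery and jugular vein catheters. Animals acclimated about one week with food and water ad libitum. Plasma (ng/mL) and brain (ng/g) levels were measured and Kp calculated.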

[6] = Unbound plasma concentration in Sprague-Dawley rat model of haloperidol-induced catalepsy at 10 mg/kg, po; assay type: ADME, organism-based; conditions: in vivo
How it was run: (§8)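 Male Sprague-Dawley rats given haloperidol 0.75 mg/kg i.p., then returned to cages for 60 min. Compound 10 mg/kg was dosed orally 30 min before catalepsy testing. Plasma, brain and CSF were then assayed, and free levels reported.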

[7] = target: T2, AhR (read out as CYP1A2 induction) (Homo sapiens, UniProt P35869); assay: Activation of AhR (unknown origin) assessed as CYP1A2 induction relative to control; assay type: ADME; conditions: read-out: FC
T2 sequence (P35869 whole entry): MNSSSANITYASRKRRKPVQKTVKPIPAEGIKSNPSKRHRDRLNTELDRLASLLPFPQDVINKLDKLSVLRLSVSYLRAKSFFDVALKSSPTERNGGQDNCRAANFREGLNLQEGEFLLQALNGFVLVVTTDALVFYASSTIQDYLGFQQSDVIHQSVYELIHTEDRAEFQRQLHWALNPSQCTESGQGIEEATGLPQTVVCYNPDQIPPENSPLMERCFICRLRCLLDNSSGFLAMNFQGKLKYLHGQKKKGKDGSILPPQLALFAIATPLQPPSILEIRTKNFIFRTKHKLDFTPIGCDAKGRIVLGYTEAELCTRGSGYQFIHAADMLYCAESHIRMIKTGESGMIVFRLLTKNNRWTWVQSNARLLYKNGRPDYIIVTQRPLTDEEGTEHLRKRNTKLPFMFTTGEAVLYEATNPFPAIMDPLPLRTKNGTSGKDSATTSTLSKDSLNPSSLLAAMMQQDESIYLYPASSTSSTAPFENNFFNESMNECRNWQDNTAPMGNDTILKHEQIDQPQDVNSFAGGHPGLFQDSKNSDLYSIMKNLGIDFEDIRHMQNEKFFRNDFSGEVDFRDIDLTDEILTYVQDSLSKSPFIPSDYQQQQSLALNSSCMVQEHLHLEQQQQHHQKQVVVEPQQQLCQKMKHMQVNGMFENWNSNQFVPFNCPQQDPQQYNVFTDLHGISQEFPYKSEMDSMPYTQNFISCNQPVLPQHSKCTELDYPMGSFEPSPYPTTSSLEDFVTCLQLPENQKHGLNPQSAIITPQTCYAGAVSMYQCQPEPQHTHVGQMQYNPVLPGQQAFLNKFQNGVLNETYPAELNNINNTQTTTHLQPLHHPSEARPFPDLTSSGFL

[8] = Cmax in rat at 15 mg/kg, po qd for 4 days measured on day 4 post dose; conditions: in vivo
[9] = Fraction unbound in rat plasma after 4 hrs by equilibrium dialysis method; assay type: ADME, cell-free
[10] = Unbound drug level in brain of Sprague-Dawley rat model of haloperidol-induced catalepsy at 10 mg/kg, po; assay type: ADME, organism-based; conditions: in vivo; how it was run: as §8
[11] = AUC in rat at 15 mg/kg, po qd for 4 days measured on day 1 post dose; conditions: in vivo
[12] = Drug uptake in cerebrospinal fluid of Sprague-Dawley rat model of haloperidol-induced catalepsy at 10 mg/kg, po; assay type: ADME, organism-based; conditions: in vivo, read-out: Drug uptake; how it was run: as §8
Cytochrome P450 1A2 = target: T3, Cytochrome P450 1A2 (Homo sapiens, UniProt P05177); assay: Inhibition of CYP1A2 in human liver microsomes using phenacetin as substrate preincubated for 15 mins followed by substrate addition and measured after 8 mins by LC-MS/MS analysis; assay type: ADME
T3 sequence (P05177 whole entry): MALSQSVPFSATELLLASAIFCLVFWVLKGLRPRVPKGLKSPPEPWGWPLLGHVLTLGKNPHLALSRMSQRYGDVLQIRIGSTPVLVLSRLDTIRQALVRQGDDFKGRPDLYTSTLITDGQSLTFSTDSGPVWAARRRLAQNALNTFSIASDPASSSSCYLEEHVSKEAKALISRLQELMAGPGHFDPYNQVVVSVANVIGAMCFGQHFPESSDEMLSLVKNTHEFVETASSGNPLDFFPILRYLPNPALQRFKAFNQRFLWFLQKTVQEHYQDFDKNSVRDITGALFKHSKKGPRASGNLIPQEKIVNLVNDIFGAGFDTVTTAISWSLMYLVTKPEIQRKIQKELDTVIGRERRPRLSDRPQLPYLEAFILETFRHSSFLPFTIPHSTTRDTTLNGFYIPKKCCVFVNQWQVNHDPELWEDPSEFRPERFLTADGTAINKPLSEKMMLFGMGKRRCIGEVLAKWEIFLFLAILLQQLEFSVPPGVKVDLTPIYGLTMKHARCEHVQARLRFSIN
How it was run: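 IC50 for CYP1A2 inhibition determined in human liver microsomes using specific probe substrate-metabolite pairs.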

[13] = target: T1, Metabotropic glutamate receptor 4; assay: as §5, with “measured” for “subsequent EC80 glutamate addition”, “assay relative to control” for “assay”; assay type: functional, cell-based; how it was run: as §6
Rattus norvegicus = assay: Reversal of haloperidol-induced catalepsy in Sprague-Dawley rat assessed as decrease in latency to remove forepaws from bar at 10 mg/kg, po administered 30 mins prior to test; assay type: functional, organism-based
How it was run: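 Male Sprague-Dawley rats were randomized and given haloperidol 0.75 mg/kg i.p., then 60 min in home cage. Vehicle or compound (10 mg/kg) was given orally 30 min before catalepsy testing, N = 11–12 rats/group. Data analyzed by one-way ANOVA with Dunnett's test versus vehicle + haloperidol.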

[14] = Plasma concentration in rat administered as iv cassette dose; assay type: ADME, organism-based; conditions: in vivo; how it was run: as §7
[15] = Drug uptake in rat brain administered as iv cassette dose; assay type: ADME, organism-based; conditions: in vivo; how it was run: as §7
[16] = Plasma concentration in Sprague-Dawley rat model of haloperidol-induced catalepsy at 10 mg/kg, po; assay type: ADME, organism-based; conditions: in vivo; how it was run: as §8
[17] = target: Metabotropic glutamate receptor 4 (Rattus norvegicus) (UniProt P31423); assay: as §2, with “assay relative to control” for “assay”; assay type: cell-based; how it was run: as §3
Sequence of Metabotropic glutamate receptor 4 (Rattus norvegicus) (P31423 whole entry): as the sequence (P31423 whole entry) above

[18] = Cmax in rat at 15 mg/kg, po qd for 4 days measured on day 1 post dose; conditions: in vivo
[19] = Fraction unbound in human plasma after 4 hrs by equilibrium dialysis method; assay type: ADME, cell-free
[20] = Drug uptake in brain of Sprague-Dawley rat model of haloperidol-induced catalepsy at 10 mg/kg, po; assay type: ADME, organism-based; conditions: in vivo, read-out: Drug uptake; how it was run: as §8
[21] = Intrinsic clearance in human liver microsomes at 1 uM preincubated for 5 mins followed by NADPH addition measured up to 45 mins by LC-MS/MS analysis; assay type: ADME, Microsome; conditions: read-out: CLH; how it was run: as §4
[22] = Half life in rat administered as iv cassette dose; assay type: ADME, organism-based; conditions: in vivo; how it was run: as §1
[23] = AUC in rat at 15 mg/kg, po qd for 4 days measured on day 4 post dose; conditions: in vivo

`CC(C)(C)Cc1noc2cc(Nc3n[nH]c4nccnc34)ccc12` gave a clearance [1] of 37.8 mL/min/kg, an EC50 [2] of 501 nM and a CLint scaled at 1 µM [3] of 62.5 mL/min/kg. The EC50 [4] was 860 nM, the Kp [5] was 4.7 and the “Cp(f)” value [6] was 11.2 nM. The fold induction [7] was 6.4, the Cmax [8] was 62.8 ng/mL and the fraction unbound at 4 h [9] was 0.023. For the same molecule, the “Drug uptake(free)” value [10] was 5.8 nM, the AUC at 96 h [11] was 624 ng·h/mL and the concentration [12] was 627 nM. For the same molecule, the IC50 (Cytochrome P450 1A2) was 3200 nM, the %max [13] was 83.5% and the Activity (Rattus norvegicus) was “Active”. It also gave a Cp [14] of 60.5 ng/mL, a Drug uptake [15] of 285 ng/g and a concentration [16] of 450 nM. The %max [17] was 98.7%, the Cmax [18] was 86.3 ng/mL and the fraction unbound at 4 h [19] was 0.023. It also gave a concentration [20] of 958 nM, a CLint scaled at 1 µM [21] of 7.2 mL/min/kg and a half-life [22] of 1.46 h. For the same molecule, the AUC at 96 h [23] was 690 ng·h/mL.
